Assay results from ChEMBL document CHEMBL2440053, “New route to the 5-((arylthio- and heteroarylthio)methylene)-3-(2,2,2-trifluoroethyl)-furan-2(5H)-ones--key intermediates in the synthesis of 4-aminoquinoline γ-lactams as potent antimalarial compounds” (Bioorg Med Chem Lett, 2013).
pIC50: −log10 of the molar value.

What was measured:
[1] = system: HUVEC; test: Cytotoxicity against HUVEC at 0.01 to 50 umol/L after 24 hrs by Tryptan Blue assay; type: cell-based; details: human
In short: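 Human umbilical vein endothelial cells (HUVEC) were exposed to final concentrations from 0.01 up to 50 μM. Cytotoxicity was reported as an IC50 or as a minimum cytotoxic value extrapolated from the tested range.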

[2] = system: Plasmodium falciparum; test: Antimalarial activity against chloroquine-sensitive Plasmodium falciparum 3D7 after 48 to 72 hrs by SYBR green-1 assay; type: functional, organism-based
In short: (§1)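 P. falciparum culture tested in vitro on the CQ-sensitive 3D7 or CQ-resistant W2 clone. Each experiment was run twice, with wells in triplicate. IC50 in nM is the mean of at least two experiments.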

[3] = system: Plasmodium falciparum; test: Antimalarial activity against chloroquine-resistant Plasmodium falciparum W2 after 48 to 72 hrs by SYBR green-1 assay; type: functional, organism-based; in short: as §1
[4] = system: Plasmodium falciparum; test: Resistant index, ratio of IC50 for chloroquine-resistant Plasmodium falciparum W2 to IC50 for chloroquine-sensitive Plasmodium falciparum 3D7; type: functional
[5] = system: HUVEC; test: Cytotoxicity against HUVEC up to 100 uM after 24 hrs by Tryptan Blue assay; type: cell-based; details: human

Row | Compound | Activity [1] | pIC50 [2] | pIC50 [3] | Ratio IC50 [4] | Activity [5]
1 | O=C1C(CC(F)(F)F)=CC(O)(CSc2cccc[n+]2[O-])N1CCNc1ccnc2cc(Cl)ccc12 (centres undefined) | Non-toxic | 6.62 | 6.56 | 1.13 | 
2 | O=C1C(CC(F)(F)F)=CC(O)(CSc2ncccn2)N1CCNc1ccnc2cc(Cl)ccc12 (centres undefined) | Non-toxic | 6.56 | 6.34 | 1.65 | 
3 | O=C1C(CC(F)(F)F)=CC(O)(CSc2ccccc2)N1CCNc1ccnc2cc(Cl)ccc12 (centres undefined) | Non-toxic | 6.97 | 6.78 | 1.56 | 
4 | CN(CCNc1ccnc2cc(Cl)ccc12)CCN1C(=O)C(CC(F)(F)F)=CC1(O)CSc1ccc(Cl)cc1 (centres undefined) |  | 7.26 | 7.24 |  | Non-toxic
5 | O=C1C(CC(F)(F)F)=CC(O)(CSc2ccc(F)cc2)N1CCNc1ccnc2cc(Cl)ccc12 (centres undefined) | Non-toxic | 6.52 | 6.12 | 2.49 | 
6 | CN(CCNc1ccnc2cc(Cl)ccc12)CCN1C(=O)C(CC(F)(F)F)=CC1(O)CSc1ccccc1 (centres undefined) |  | 7.33 | 7.26 |  | Non-toxic
7 | COc1ccc(SCC2(O)C=C(CC(F)(F)F)C(=O)N2CCNc2ccnc3cc(Cl)ccc23)cc1 (centres undefined) | Non-toxic | 7.00 | 6.76 | 1.71 | 
8 | CN(CCNc1ccnc2cc(Cl)ccc12)CCN1C(=O)C(CC(F)(F)F)=CC1(O)CSc1ccc(Br)cc1 (centres undefined) |  | 7.35 | 7.38 |  | Non-toxic
9 | O=C1C(CC(F)(F)F)=CC(O)(CSc2ccncc2)N1CCNc1ccnc2cc(Cl)ccc12 (centres undefined) |  | 7.05 | 6.18 | 7.48 | 
10 | Cn1cnnc1SCC1(O)C=C(CC(F)(F)F)C(=O)N1CCNc1ccnc2cc(Cl)ccc12 (centres undefined) |  | 6.30 | < 5.80 | >3.2 | 
11 | O=C1C(CC(F)(F)F)=CC(O)(CSc2ccccn2)N1CCNc1ccnc2cc(Cl)ccc12 (centres undefined) | Non-toxic | 6.75 | 6.66 | 1.22 | 
